The list is not random: actives were taken first. Their share in the collection is about 9.8%.
L major viab = reduces viability of Leishmania major promastigotes. resazurin fluorescence viability. inhibition, % at 10 µM. hit rate 9% among 200,000. AID 1063; in the data active = inhibition above about 50%;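 also: promastigotes grown with compound for 44 hours at 28 °C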
PMI act hi M6P = increases human PMI activity with near-saturating mannose 6-phosphate. P34949. coupled PMI enzyme assay, resazurin fluorescence, 20 min; stronger effect = higher value; 1 = untreated enzyme, 0 = substrate-free blank. activation factor at 20 µM. hit rate 0.34% among 190,000;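 active = activation factor of 2 or more at 20 µM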
Target sequence (P34949 whole entry, looked up): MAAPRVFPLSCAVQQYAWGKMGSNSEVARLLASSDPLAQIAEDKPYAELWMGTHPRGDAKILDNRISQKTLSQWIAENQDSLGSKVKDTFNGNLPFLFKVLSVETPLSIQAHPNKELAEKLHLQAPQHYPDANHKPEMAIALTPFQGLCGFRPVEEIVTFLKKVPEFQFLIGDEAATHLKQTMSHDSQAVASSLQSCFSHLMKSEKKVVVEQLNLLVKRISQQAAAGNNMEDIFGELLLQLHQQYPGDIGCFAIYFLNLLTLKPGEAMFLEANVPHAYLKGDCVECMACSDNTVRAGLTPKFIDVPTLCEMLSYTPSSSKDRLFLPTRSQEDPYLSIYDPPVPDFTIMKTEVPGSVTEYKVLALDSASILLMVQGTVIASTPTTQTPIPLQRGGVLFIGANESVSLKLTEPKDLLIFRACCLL
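Test system: Human PMI in coupled enzyme assay | Input: 15 ng/mL PMI | Medium: HEPES-buffered pH 7.4 with magnesium and detergent | Compound: One concentration, 20 µM, in 1% DMSO | Incubation: Enzyme reaction with compound 20 min at room temperature | Detection: Diaphorase-driven resazurin-to-resorufin fluorescence, excitation 544, emission 590 nm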
Rad51 HR inh = Rad51 (human) homologous recombination inhibition; hRad51 DNA strand exchange, fluorescence dequenching; inhibition, % at 10 µM; hit rate 0.085% among 200,000; AID 1385;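 active = inhibition above 40% at the single screening dose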;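 also: 0% = DMSO control wells and 100% = blanks with heterologous ssDNA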
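material = hRad51 filaments on single-stranded DNA | timing = filaments 15 min 37 °C, then compound 30 min | signal = FRET fluorescence dequenching, excitation 485 nm, emission 520 nm | benchmarks = control wells and blank wells on each plate | evaluation = percent inhibition relative to plate controls and blanks | compound = 10 µM final, single point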
m-calpain inh = blocks pig calpain II enzyme activity. purified calpain II, fluorogenic peptide substrate, 30 min. inhibition, % at 16 µM. hit rate 0.37% among 220,000. AID 1236;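 active = inhibition above about 50%, limit read from the data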
PMI activator = activators of human phosphomannose isomerase; P34949; purified human PMI, coupled resazurin fluorescence, 20 min; stronger effect = higher value; 1 = vehicle control, 0 substrate-free wells; activation factor at 20 µM; hit rate 0.005% among 190,000; AID 1214;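 active = activation factor of 2 or more at 20 µM, relative to plate controls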
WT yeast gro inh = growth inhibition of WT yeast, mitochondrial fusion screen. inhibition, % at 10 µM. mitochondrial fusion phenotypic screen, WT strain. hit rate 2.1% among 190,000; in the data active = inhibition above about 58%; tested in S. cerevisiae
* marks the source's active call; other numbers are inactive results; i = inactive; . = no result given.

SMILES	L major viab	PMI act hi M6P	Rad51 HR inh	m-calpain inh	PMI activator	WT yeast gro inh
CCOC(=O)c1ccc(NC(=O)CSc2nnc(CCc3ccc(C)o3)n2-c2ccccc2)cc1	51.6*	0.9	-6.9	-16.3	0.9	13.5
CC(C)NC(=O)C1CCN(C2CCN(Cc3nc(C(C)C)cs3)CC2)CC1	21.3	0.9	-3.4	-6.7	0.8	-2.0
O=C(Nc1nnc(-c2ccc(Cl)cc2)o1)C1=COCCO1	54.3*	1	-4.7	26.6	1.1	17.0
COc1ccc(C(=O)Cc2ccccc2)cc1OC	-6.4	1.1	7.2	-6.3	1.1	-3.3
O=C(Nc1nnc(C2CC2)s1)c1cccnc1Oc1ccc(Cl)cc1	.	.	7.1	13.3	.	.
O=C(NC1CCCCC1)c1cc([N+](=O)[O-])ccc1N1CCCCC1	3.5	0.8	118.2*	27.5	0.8	-2.9
COc1cc(/C=C2\CCCc3c2nc2ccccc2c3C(=O)O)cc(OC)c1O	.	.	.	-4.9	.	.
O=C1OCC(CO)(CO)N=C1NNc1ccc(Cl)c(Cl)c1	100.0*	1.6	-5.7	16.6	1.1	67.6
Clc1ccc2c(N/N=C/c3cccnc3)ccnc2c1	100.3*	0.9	6.5	-4.1	1.1	27.6
Cc1ccc(S(=O)(=O)NN=C2CCN(Cc3ccccc3)CC2)cc1	0.1	1.1	.	-10.0	1.1	-18.9
Cc1ccc(C(C)C)c(OCC(=O)N/N=C/c2cccn2C)c1	.	.	.	18.3	.	.
CCCCCCCCCCCCCCCCn1cc[n+](CC(C)=O)c1	100.3*	1.1	4.3	53.8*	1.1	97.9
CCOC(=O)Cc1nn(Cc2nc(-c3ccc(C)cc3)cs2)c(=O)c2ccccc12	.	.	-10.5	26.4	.	.
Cc1nc2ccccn2c1C(=O)/C=C/c1ccc(F)cc1	86.3*	0.9	-10.9	-15.5	0.9	12.5
CCN(CC)c1nc2cc(C)ccc2cc1/C=C(\C#N)C(N)=O	17.3	0.8	-44.7	-8.9	0.8	5.3
COc1cc(CNc2ccc(O)cc2)cc(Br)c1OCc1ccccc1	9.5	0.5	.	63.8*	0.6	7.4
CN1CCN(c2nc(-c3ccccc3)ncc2S(=O)(=O)c2ccccc2)CC1	20.5	1	1.6	31.2	0.9	-8.2
CC(C)C(=O)NC(c1ccc(N(C)C)cc1)c1c(O)ccc2ccccc12 (stereo not drawn)	.	.	5.9	-1.9	.	.
O=[N+]([O-])c1cccc(/C=N/n2c(-c3cccnc3)n[nH]c2=S)c1	55.0*	0.9	-3.9	-8.2	1	-5.8
OC(CN1CCN(Cc2ccccc2)CC1)c1ccc(F)cc1 (stereo not drawn)	95.9*	1.2	-34.4	-4.6	1.2	8.0
CCOc1ccc(Cl)cc1CN1CCOCC1	3.9	1.1	-5.9	-19.9	1.1	-26.4
COc1ccc(NC(=O)CSc2nc3ccccc3c(=O)n2CCCN2CCC(C)CC2)c(OC)c1	55.2*	1.4	11.8	-4.1	1.3	9.7
Cc1ccc(S(=O)(=O)Nc2nc3ccccc3nc2Nc2cccc(S(=O)(=O)N3CCCC3)c2)cc1	16.8	0.9	-19.7	-14.3	0.9	2.4
O=C(N/N=C/c1ccccc1[N+](=O)[O-])c1cnccn1	.	.	-3.2	-8.3	.	.
CCn1c2ccc(/C(C)=N\O)cc2c2cc(/C(C)=N\O)ccc21	54.0*	1	-5.5	-9.8	1	-2.9
SMILES	L major viab	PMI act hi M6P	Rad51 HR inh	m-calpain inh	PMI activator	WT yeast gro inh
C/C(=N\NC(=S)Nc1c(C)cccc1C)c1ccc(OC(F)F)cc1	-5.4	0.9	4.1	-3.2	0.9	4.1
Cc1ccc(NC(=O)C2CC(=O)Nc3nncn32)cc1 (stereo not drawn)	-1.8	1	6.5	-24.9	1	-9.2
CCOc1ccc(NS(=O)(=O)c2cnc(Cl)c(Cl)c2)cc1	-1.9	0.9	17.3	19.1	0.9	71.0*
COCCn1c(C)cc(C(=O)CSc2cc(C)c3ccccc3n2)c1C	6.6	1	-6.0	30.0	0.9	1.5
O=C(CN(Cc1ccccc1F)C(=O)c1ccco1)NCc1ccc(F)cc1	-2.0	0.9	4.6	22.5	0.9	-0.3
Cc1cc(NCCCN2CCOCC2)n2nc(C)c(-c3ccc(F)cc3)c2n1	90.6*	0.9	-0.1	-56.4	0.9	21.4
CCN1C(=O)C(CC(=O)Nc2ccc(OC)cc2)N(CCCN2CCN(c3ccc(OC)cc3)CC2)C1=S (stereo not drawn)	72.2*	0.9	-18.5	-32.4	0.9	-6.0
O=C(NC1CCCC1)c1ccc(CN2CCOCC2)cc1	-4.7	1	-0.6	5.5	1	-4.9
N#Cc1ccsc1NC(=O)CN1CCCCCC1	58.6*	1	1.9	-0.2	1	-4.1
O=C(CCN1CCCCC1)Nc1ccc(Br)cc1	-4.9	1.1	0.7	-13.3	1.1	-33.7
O=C(Nc1c(-c2ccccc2)nc2ccc(Cl)cn12)c1cccs1	78.9*	1.2	7.7	5.5	1.1	-17.2
N#Cc1ccccc1CSc1nc2ccsc2c(=O)n1Cc1ccccn1	42.9	1	0.1	24.8	0.9	24.8
Clc1ccc2nc(-c3ccccn3)c(Nc3ccc4c(c3)OCO4)n2c1	99.9*	1.1	24.9	56.0*	1	72.9*
Cc1ccccc1NC(=S)N(C)Cc1cccs1	-2.1	1	0.0	23.0	1	2.2
CN(C)S(=O)(=O)c1cc(NC(=O)COC(=O)Cc2cccc3ccccc23)ccc1Cl	-3.4	0.7	-5.2	5.5	0.7	9.1
O=C(Cn1[nH]c(=O)c2ccccc2c1=O)NC1CCN(Cc2ccccc2)CC1	68.8*	1	-1.0	-4.4	1	-1.0
CC1CN(C2CCN(S(=O)(=O)Cc3ccccc3)CC2)CC(C)O1 (stereo not drawn)	90.8*	1.1	1.2	11.5	1.1	-2.1
CN(C)c1ncc(S(=O)(=O)c2ccc(Cl)cc2)c(-c2ccc(Cl)cc2Cl)n1	11.5	1	.	8.2	0.9	66.4*
COc1cc(S(=O)(=O)Nc2cc(C)cc(C)c2)ccc1F	9.2	1.1	3.8	-1.5	1	-0.8
Cc1ccccc1NC(=S)NC1CC2CCC(C1)N2Cc1ccco1 (stereo not drawn)	60.4*	1	-10.8	12.9	1	8.8
Cc1cc(NC(=O)CSc2nc3cc(C(=O)NCCCOC(C)C)ccc3c(=O)n2Cc2ccco2)no1	-0.5	0.8	-0.3	60.9*	0.9	-2.3
CC(C)(C)NC(=O)c1cccc(NC(=O)Cc2cccs2)c1	-0.1	1	.	-9.0	1	-5.6
